From ChEMBL document CHEMBL2046352, “Discovery of novel 5-(ethyl or hydroxymethyl) analogs of 2'-'up' fluoro (or hydroxyl) pyrimidine nucleosides as a new class of Mycobacterium tuberculosis, Mycobacterium bovis and Mycobacterium avium inhibitors” (Bioorg Med Chem, 2012)

Legend:
[1] = tested on: Mycobacterium tuberculosis; experiment: Antimycobacterial activity against Mycobacterium bovis BCG assessed as inhibition of microbial growth at 1 ug/ml incubated for 6 days by MABA method; type: functional; settings: variant bovis BCG, 144 h, read-out: GI
How it was run: (§1)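 Microplate alamar blue assay in 7H9GC medium. Compounds dissolved in DMSO at 10 mg/mL (stock), diluted to 100, 50, 25, 10, 5, 1 and 0.5 ug/mL, each in triplicate. Frozen inoculum added at final 2.5 x 10^5 CFU/mL. Bacteria-alone and medium-alone control wells. Read by colour change and fluorescence. % inhibition = (test − M bkg)/(B − M bkg) x 100, mean of two experiments. MIC50 = lowest concentration giving ≥50% inhibition.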

[2] = tested on: Mycobacterium tuberculosis; experiment: Antimycobacterial activity against Mycobacterium bovis BCG assessed as inhibition of microbial growth at 100 ug/ml incubated for 6 days by MABA method; type: functional; settings: variant bovis BCG, 144 h, read-out: GI; how it was run: as §1
[3] = tested on: Mycobacterium tuberculosis; experiment: Antimycobacterial activity against Mycobacterium bovis BCG assessed as inhibition of microbial growth at 50 ug/ml incubated for 6 days by MABA method; type: functional; settings: variant bovis BCG, 144 h, read-out: GI; how it was run: as §1
[4] = tested on: Mycobacterium tuberculosis; experiment: Antimycobacterial activity against Mycobacterium bovis BCG assessed as inhibition of microbial growth at 0.5 to 100 ug/ml incubated for 6 days by MABA method; type: functional, variant bovis BCG; how it was run: as §1
[5] = tested on: Mycobacterium tuberculosis; experiment: Antimycobacterial activity against Mycobacterium bovis BCG assessed as inhibition of microbial growth at 5 ug/ml incubated for 6 days by MABA method; type: functional; settings: variant bovis BCG, 144 h, read-out: GI; how it was run: as §1
[6] = tested on: Mycobacterium tuberculosis; experiment: Antimycobacterial activity against Mycobacterium bovis BCG assessed as inhibition of microbial growth incubated for 6 days by MABA method; type: functional; settings: variant bovis BCG, 144 h; how it was run: as §1
[7] = tested on: Mycobacterium tuberculosis; experiment: Antimycobacterial activity against Mycobacterium bovis BCG assessed as inhibition of microbial growth at 10 ug/ml incubated for 6 days by MABA method; type: functional; settings: variant bovis BCG, 144 h, read-out: GI; how it was run: as §1
[8] = tested on: Mycobacterium tuberculosis; experiment: Antimycobacterial activity against Mycobacterium bovis BCG assessed as inhibition of microbial growth at 0.5 ug/ml incubated for 6 days by MABA method; type: functional; settings: variant bovis BCG, 144 h, read-out: GI; how it was run: as §1

Row | SMILES | inhibition of growth at 100 µg/mL [2] [%] | inhibition of growth at 50 µg/mL [3] [%] | further results
1 | Cc1cn([C@@H]2O[C@H](CO)[C@@H](Br)[C@@H]2O)c(=O)[nH]c1=O | – | – | inhibition of growth at 1 µg/mL [1]: 40%
2 | CCc1cn([C@@H]2O[C@H](COC(C)=O)[C@@H](OC(C)=O)[C@@H]2F)c(=O)[nH]c1=O | 75 | 55 | –
3 | CCc1cn([C@@H]2O[C@H](CO)[C@@H](O)[C@@H]2F)c(=O)[nH]c1=S | 65 | 55 | –
4 | CCc1cn([C@@H]2O[C@H](CO)[C@@H](O)[C@@H]2F)c(=O)nc1N | 50 | – | –
5 | CCc1cn2c(nc1=O)O[C@@H]1[C@H](F)[C@H]2O[C@@H]1CO | 25 | 25 | –
6 | CCc1cn([C@@H]2O[C@H](CO)[C@@H](N=[N+]=[N-])[C@@H]2F)c(=O)[nH]c1=O | – | – | growth inhibition (GI) [4]: 0%
7 | CCc1cn([C@@H]2O[C@H](CO)[C@@H](Br)[C@@H]2F)c(=O)[nH]c1=O | 80 | 70 | inhibition of growth at 5 µg/mL [5]: 50%; MIC50 [6]: 5 µg/mL; inhibition of growth at 10 µg/mL [7]: 60%
8 | CCc1cn([C@@H]2O[C@H](CO)C[C@@H]2F)c(=O)[nH]c1=O | 25 | – | –
9 | O=c1[nH]c(=O)n([C@@H]2O[C@H](CO)[C@@H](O)[C@@H]2O)cc1CO | – | – | growth inhibition (GI) [4]: 0%
10 | O=c1[nH]c(=S)c(CO)cn1[C@@H]1O[C@H](CO)[C@@H](O)[C@@H]1O | 100 | 100 | inhibition of growth at 5 µg/mL [5]: 75%; MIC50 [6]: 0.5 µg/mL; inhibition of growth at 10 µg/mL [7]: 90%; inhibition of growth at 0.5 µg/mL [8]: 50%
11 | COCc1cn([C@@H]2O[C@H](CO)[C@@H](O)[C@@H]2O)c(=O)nc1N | 80 | 60 | inhibition of growth at 10 µg/mL [7]: 50%
12 | CCc1cn([C@H]2O[C@@H](CO)[C@H](O)[C@H]2F)c(=O)[nH]c1=O (single isomer, unassigned) | – | – | growth inhibition (GI) [4]: 0%
13 | CO[C@H]1/C=C/O[C@@]2(C)Oc3c(C)c(O)c4c(O)c(c(/C=N/N5CCN(C)CC5)c(O)c4c3C2=O)NC(=O)/C(C)=C\C=C\[C@H](C)[C@H](O)[C@@H](C)[C@@H](O)[C@@H](C)[C@H](OC(C)=O)[C@@H]1C [RIFAMPIN] | – | – | inhibition of growth at 0.5 µg/mL [8]: 100%
